Tests used:
[1] = Efflux ratio of apparent permeability from basolateral to apical membrane over apical to basolateral membrane in MDCK-MDR1 cells; format: ADME, cell-based, Canis lupus familiaris; details: dog
Outline: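 Calculated as B-A/A-B apparent permeability ratio across MDR1-MDCK cell monolayers; A-B permeability expressed as ×10⁻⁶ cm/s.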

[2] = In vivo modulation of gamma secretase transgenic Tg2576 mouse overexpressing human APP harboring K595N/M596L Swedish double mutant assessed as reduction in plasma amyloid beta38 level at 50 mg/kg, po administered via gavage for 14 consecutive days and measured after 4 hrs post last dose on day 14 by meso scale discovery relative to control; format: functional; design: scale not given: the % may be the effect or the level left; details: time 14 day
Outline: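 Female Tg2576 mice, 5–6 months old (n=12/dose), gavaged daily for 14 days with 50 mg/kg or vehicle (5% NMP/95% PEG300). Plasma and brain taken 4 h after the last dose. Aβ38/40/42 quantified by Meso Scale multiplex assay, with % reduction versus vehicle. Mean ± SEM, ANOVA.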

Structure (SMILES): COc1nc(-c2csc(Nc3c4c(nn3CCF)CCCC4)n2)ccc1-n1cnc(C)c1
- Ratio [1]: 1.9

Structure (SMILES): CCn1nc2c(c1Nc1nc(-c3ccc(-n4cnc(C)c4)c(OC)n3)cs1)CCC2
- Activity [2]: 111%

Reference: ChEMBL document CHEMBL4699542, “Design and synthesis of novel methoxypyridine-derived gamma-secretase modulators” (Bioorg Med Chem, 2020)
